Non-standard residues stand in square brackets, D forms with d. Residues, ends and D or L forms follow the SMILES beside them. Lys(Me2) = CN(C)CCCC[C@H](N)C(=O)O; hArg = N=C(N)NCCCC[C@H](N)C(=O)O; hLys = NCCCCC[C@H](N)C(=O)O; Nlys = NCCCCNCC(=O)O
Columns and labels:
CD40 mRNA [1] = test: […] CD40 expression in BCL1 cells treated with 10 uM peptide nucleic acid (PNA)conjugate; n=3; assay type: functional, cell-based; conditions: Mus musculus
How it was run: (§1)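 Mouse BCL1 cells in DMEM with 10% FBS, given conjugate at 1, 3 or 10 μM by free uptake (no transfection agent) for 3 days. Cells trypsinised and stained 1 h with FITC anti-CD40 (HM40-3) or isotype control, then surface CD40 read by flow cytometry. Results are % untreated control, mean ± SD, n = 3.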

[2] = Half-life of the conjugate when treated with 25% murine serum for enzymatic stability; No data available; assay type: ADME; conditions: mouse
How it was run: (§2)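 Conjugates at 20 μM in 10% FBS RPMI 1640 medium or 25% mouse serum (Hepes-stabilised, diluted in PBS, pH 7.1–7.4), incubated at 37 °C. Sampled to 168 h (FBS) or 48 h (serum); proteins precipitated with 10% DCA, PNA 6mer internal standard added. Analysed by C3 RP-HPLC at 60 °C; t1/2 from normalised full-length peak area versus time.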

CD40 mRNA [3] = test: […] CD40 expression in BCL1 cells treated with 3 uM peptide nucleic acid (PNA)conjugate; n=3; assay type: functional, cell-based; conditions: Mus musculus; how it was run: as §1
BCL1 [4] = test: Inhibitory concentration against BCL1 cell proliferation in WST-1 assay; assay type: functional, Mus musculus
How it was run: (§3)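 BCL1 cells, 2000 per well, grown in DMEM with 10% FBS at 37 °C and 5% CO2. Exposed to conjugate for 3 days, then viable cells read by WST-1 absorbance at 450 nm. Value is the concentration at which absorbance fell below 50% of untreated control; triplicates.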

CD40 mRNA [5] = test: […] CD40 expression in BCL1 cells treated with 1 uM peptide nucleic acid (PNA)conjugate; n=3; assay type: functional, cell-based; conditions: Mus musculus; how it was run: as §1
[6] = Half-life of the conjugate when treated with 10% foetal bovine serum for enzymatic stability; assay type: ADME, Bos taurus; conditions: cattle; how it was run: as §2
BCL1 [7] = test: Inhibitory concentration against BCL1 cell proliferation in WST-1 assay; Range 10-20; assay type: functional, Mus musculus; how it was run: as §3
[8] = Half-life of the conjugate when treated with 25% murine serum for enzymatic stability; Range 2-3 h; assay type: ADME; conditions: mouse; how it was run: as §2

Row | Structure (SMILES) | UTC (CD40 mRNA [1]) [%] | T1/2 [2] | UTC (CD40 mRNA [3]) [%] | IC50 for cell proliferation (BCL1 [4]) [µM] | UTC (CD40 mRNA [5]) [%] | half-life [6] [h] | IC50 (BCL1 [7]) [µM] | half-life [8] [h]
1 | NCCCC[C@@H](C=O)NC(=O)[C@H](CCCCN)NC(=O)[C@H](CCCCN)NC(=O)[C@H](CCCCN=C(N)N)NC(=O)[C@H](CCCCN)NC(=O)[C@H](CCCCN)NC(=O)[C@H](CCCCN=C(N)N)NC(=O)[C@H](CCCCN)NC(=O)[C@@H](N)CCCCN (H-KK[hArg]KK[hArg]KKK-aldehyde) | 36 | No data available | 75 | 10 | 92 | > 168 | – | –
2 | CN(C)CCCC[C@H](NC(=O)[C@H](CCCCN)NC(=O)[C@H](CCCCN(C)C)NC(=O)[C@H](CCCCN)NC(=O)[C@H](CCCCN(C)C)NC(=O)[C@H](CCCCN)NC(=O)[C@H](CCCCN(C)C)NC(=O)[C@@H](N)CCCCN)C(=O)N[C@H](C=O)CCCCN (H-K[Lys(Me2)]K[Lys(Me2)]K[Lys(Me2)]K[Lys(Me2)]K-aldehyde) | 53 | No data available | 89 | 20 | 96 | > 168 | – | –
3 | NCCCC[C@H](NC(=O)CN(CCCCN)C(=O)[C@H](CCCCN)NC(=O)CN(CCCCN)C(=O)[C@H](CCCCN)NC(=O)CN(CCCCN)C(=O)[C@H](CCCCN)NC(=O)CN(CCCCN)C(=O)[C@@H](N)CCCCN)C(=O)O (H-K[Nlys]K[Nlys]K[Nlys]K[Nlys]K-OH) | 70 | No data available | 96 | – | 111 | > 168 | 20 | –
4 | NCCCCC[C@H](NC(=O)[C@H](CCCCN)NC(=O)[C@H](CCCCCN)NC(=O)[C@H](CCCCN)NC(=O)[C@H](CCCCCN)NC(=O)[C@H](CCCCN)NC(=O)[C@H](CCCCCN)NC(=O)[C@@H](N)CCCCN)C(=O)N[C@H](C=O)CCCCN (H-K[hLys]K[hLys]K[hLys]K[hLys]K-aldehyde) | 32 | No data available | 61 | >20 | 81 | > 168 | – | –
5 | N=C(N)NCCC[C@H](NC(=O)[C@H](CCCNC(=N)N)NC(=O)[C@H](CCCNC(=N)N)NC(=O)[C@H](CCCNC(=N)N)NC(=O)[C@H](CCCNC(=N)N)NC(=O)[C@H](CCCNC(=N)N)NC(=O)[C@H](CCCNC(=N)N)NC(=O)[C@@H](N)CCCNC(=N)N)C(=O)N[C@H](C=O)CCCCN (H-RRRRRRRRK-aldehyde) | 60 | – | 81 | >20 | 102 | 20 | – | 3
6 | CN(C)CCCC[C@H](NC(=O)[C@H](CCCCN(C)C)NC(=O)[C@H](CCCCN)NC(=O)[C@H](CCCCN(C)C)NC(=O)[C@H](CCCCN(C)C)NC(=O)[C@H](CCCCN)NC(=O)[C@H](CCCCN(C)C)NC(=O)[C@@H](N)CCCCN(C)C)C(=O)N[C@H](C=O)CCCCN (H-[Lys(Me2)][Lys(Me2)]K[Lys(Me2)][Lys(Me2)]K[Lys(Me2)][Lys(Me2)]K-aldehyde) | 63 | No data available | 89 | >20 | 91 | > 168 | – | –

Source: ChEMBL document CHEMBL1141128, “Structure-activity relationship study on a simple cationic peptide motif for cellular delivery of antisense peptide nucleic acid” (J Med Chem, 2005)
